Measurements published in ChEMBL document CHEMBL5724801, “EUbOPEN Chemogenomics Library - Multiplex” (2024).
Values joined by “and” are separate entries in the source; they are usually repeats but may differ in a detail not shown here. Equal values may be shown once.

Test system: U2OS
Test: Multiplex assay against U2OS
Type: toxicity, cell-based
Conditions: human
Summary of the method: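 Hoechst33342, BioTracker Green Microtubule Cytoskeleton Dye, MitoTracker Red and Annexin V Alexa Fluor 680 were added to live cells at seeding, and imaging on a CQ1 microscope at 37°C and 5% CO2 followed compound addition. Gating by CellPathfinder machine learning separated cells into Hoechst high-intensity objects or normal cells, then normal cells into healthy, pyknosed or fragmented nuclei, then pyknosed cells into mitotic or apoptotic. Per cents of healthy-nucleus cells are reported for the tubulin, mitochondrial-mass and membrane-permeability phenotypes.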

[1] = 12 h, 1 µM, compound concentration 1 uM
[2] = 12 h, 10 µM, compound concentration 10 uM
[3] = 24 h, 1 µM, compound concentration 1 uM
[4] = 24 h, 10 µM, compound concentration 10 uM
[5] = 48 h, 1 µM, compound concentration 1 uM
[6] = 48 h, 10 µM, compound concentration 10 uM

## O=c1nc2[nH]c3ccccc3nc-2c(=O)[nH]1 [ALLOXAZINE]
[1]
  Population Apoptotic (%): 70% and 75%
  Population Fragmented Nuclei (%): 25% and 15%
  Population Healthy Nuclei (%): 61% and 74%
  Population Hoechst High Intensity Objects (%): 2%
  Population Membrane Permeable-Phenotype (%): 5%
  Population Mitochondria Different-Phenotype (%): 0% and 5%
  Population Mitotic Cells (%): 29% and 25%
  Population Normal (%): 97%
  Population Pyknosed Nuclei (%): 12% and 10%
  Population Tubulin-Different-Phenotype (%): 3%
  Total Cell Count: 195 and 122
[2]
  Population Apoptotic (%): 86% and 88%
  Population Fragmented Nuclei (%): 33% and 13%
  Population Healthy Nuclei (%): 59% and 78%
  Population Hoechst High Intensity Objects (%): 0% and 1%
  Population Membrane Permeable-Phenotype (%): 7%
  Population Mitochondria Different-Phenotype (%): 0% and 5%
  Population Mitotic Cells (%): 13% and 11%
  Population Normal (%): 99% and 98%
  Population Pyknosed Nuclei (%): 7%
  Population Tubulin-Different-Phenotype (%): 1% and 3%
  Total Cell Count: 212 and 119
[3]
  Population Apoptotic (%): 73% and 57%
  Population Fragmented Nuclei (%): 24% and 16%
  Population Healthy Nuclei (%): 66% and 74%
  Population Hoechst High Intensity Objects (%): 1% and 2%
  Population Membrane Permeable-Phenotype (%): 4% and 5%
  Population Mitochondria Different-Phenotype (%): 1% and 5%
  Population Mitotic Cells (%): 26% and 42%
  Population Normal (%): 98% and 97%
  Population Pyknosed Nuclei (%): 8% and 9%
  Population Tubulin-Different-Phenotype (%): 2%
  Total Cell Count: 261 and 146
[4]
  Population Apoptotic (%): 78% and 75%
  Population Fragmented Nuclei (%): 30% and 16%
  Population Healthy Nuclei (%): 61% and 80%
  Population Hoechst High Intensity Objects (%): 0% and 2%
  Population Membrane Permeable-Phenotype (%): 8% and 5%
  Population Mitochondria Different-Phenotype (%): 2% and 4%
  Population Mitotic Cells (%): 21% and 25%
  Population Normal (%): 99% and 97%
  Population Pyknosed Nuclei (%): 8% and 2%
  Population Tubulin-Different-Phenotype (%): 2% and 3%
  Total Cell Count: 237 and 148
[5]
  Population Apoptotic (%): 84% and 76%
  Population Fragmented Nuclei (%): 19% and 18%
  Population Healthy Nuclei (%): 71% and 72%
  Population Hoechst High Intensity Objects (%): 1% and 6%
  Population Membrane Permeable-Phenotype (%): 1% and 4%
  Population Mitochondria Different-Phenotype (%): 1% and 2%
  Population Mitotic Cells (%): 15% and 23%
  Population Normal (%): 98% and 93%
  Population Pyknosed Nuclei (%): 9% and 8%
  Population Tubulin-Different-Phenotype (%): 1% and 2%
  Total Cell Count: 362 and 207
[6]
  Population Apoptotic (%): 90% and 76%
  Population Fragmented Nuclei (%): 26% and 12%
  Population Healthy Nuclei (%): 66% and 79%
  Population Hoechst High Intensity Objects (%): 1%
  Population Membrane Permeable-Phenotype (%): 5% and 3%
  Population Mitochondria Different-Phenotype (%): 1%
  Population Mitotic Cells (%): 9% and 23%
  Population Normal (%): 98%
  Population Pyknosed Nuclei (%): 6% and 8%
  Population Tubulin-Different-Phenotype (%): 2%
  Total Cell Count: 321 and 210
